# Experimental data published in ChEMBL document CHEMBL1140369, “Synthesis and SAR of 2-carboxylic acid indoles as inhibitors of plasminogen activator inhibitor-1” (Bioorg Med Chem Lett, 2005).
# How the values were obtained:
# [1] = target: T1, Plasminogen activator inhibitor 1 (Homo sapiens, UniProt P05121); assay: Percentage inhibitory activity against Plasminogen activator inhibitor-1 at 10 uM
# Summary of the method: (§1)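 Recombinant human PAI-1 with compound, then tPA added; restored tPA cleavage of a chromogenic substrate read spectrophotometrically and reported as % inhibition at single concentration. Buffer pH 6.6: Na2HPO4 50 mM, NaCl 200 mM, EDTA 1 mM, no serum protein.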
# [2] = target: T1, Plasminogen activator inhibitor 1; assay: Percentage inhibitory activity against Plasminogen activator inhibitor-1 at 25 uM; summary of the method: as §1
# [3] = target: T1, Plasminogen activator inhibitor 1; assay: Percentage inhibitory activity against Plasminogen activator inhibitor-1 at 100 uM; summary of the method: as §1
# [4] = target: T1, Plasminogen activator inhibitor 1; assay: Inhibitory concentration against Plasminogen activator inhibitor-1 by antibody assay
# T1 sequence (P05121 whole entry): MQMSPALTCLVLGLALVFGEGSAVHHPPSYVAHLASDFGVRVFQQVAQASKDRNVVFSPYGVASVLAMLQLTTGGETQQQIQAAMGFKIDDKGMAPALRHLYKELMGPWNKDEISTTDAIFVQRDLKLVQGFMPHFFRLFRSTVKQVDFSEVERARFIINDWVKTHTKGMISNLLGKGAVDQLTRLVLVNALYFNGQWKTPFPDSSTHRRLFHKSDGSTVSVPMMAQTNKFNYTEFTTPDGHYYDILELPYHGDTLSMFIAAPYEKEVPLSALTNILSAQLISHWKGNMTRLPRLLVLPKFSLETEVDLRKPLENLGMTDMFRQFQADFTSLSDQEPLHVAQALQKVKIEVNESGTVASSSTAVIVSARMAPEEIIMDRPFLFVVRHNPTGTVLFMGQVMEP
SMILES,Inhibition [1] [%],Inhibition [2] [%],Inhibition [3] [%],IC50 [4] [µM]
O=C(O)C(=O)c1cn(Cc2ccccc2)c2ccc(-c3ccc(OC(F)(F)F)cc3)cc12,0,47,83,–
O=C(O)c1cc2cc(NS(=O)(=O)c3ccccc3)ccc2n1Cc1ccccc1,–,–,32,–
Cn1c(C(=O)O)c(-c2ccccc2)c2cc(NS(=O)(=O)c3ccc(C(C)(C)C)cc3)ccc21,5,46,–,–
O=C(O)c1c(-c2ccccc2)c2cc(NS(=O)(=O)c3ccc(-c4ccccc4)cc3)ccc2n1Cc1ccccc1,44,61,–,–
Cn1c(C(=O)O)c(-c2ccccc2)c2cc(NS(=O)(=O)c3cccc4cccnc34)ccc21,0,1,–,–
Cn1c(C(=O)O)c(-c2ccccc2)c2cc(NS(=O)(=O)c3ccc(-c4ccccc4)cc3)ccc21,11,68,–,–
O=C(O)c1c(-c2ccccc2)c2cc(NS(=O)(=O)c3ccccc3)ccc2n1Cc1ccc(-c2ccccc2)cc1,79,87,–,–
Cn1c(C(=O)O)c(-c2ccccc2)c2cc(NS(=O)(=O)c3ccc(OC(F)(F)F)cc3)ccc21,0,19,–,–
CC(C)(C)c1ccc(S(=O)(=O)Nc2ccc3c(c2)c(-c2ccccc2)c(C(=O)O)n3Cc2ccccc2)cc1,41,82,–,–
O=C(O)c1c(-c2ccccc2)c2cc(NS(=O)(=O)c3ccc(OC(F)(F)F)cc3)ccc2n1Cc1ccccc1,33,81,–,–
O=C(O)c1cc2cc(NS(=O)(=O)c3ccc(-c4ccccc4)cc3)ccc2n1Cc1ccccc1,–,49,64,63.1
CC(C)(C)c1ccc(Nc2ccc3c(c2)c(-c2ccccc2)c(C(=O)O)n3Cc2ccc(-c3ccccc3)cc2)cc1,52,80,–,–
O=C(Nc1ccc(Cl)c(Cl)c1)c1ccc(CNc2cc([N+](=O)[O-])ccc2C(=O)O)cc1,3,51,74,17.8
CCCCS(=O)(=O)Nc1ccc2c(c1)cc(C(=O)O)n2Cc1ccccc1,–,–,14,–
O=C(O)c1c(-c2ccccc2)c2cc(NS(=O)(=O)c3cccc4cccnc34)ccc2n1Cc1ccccc1,8,43,–,–
O=C(Nc1ccc2c(c1)c(-c1ccccc1)c(C(=O)O)n2Cc1ccccc1)c1ccc(F)cc1F,24,43,–,–
Cc1ccc(C)n1-c1ccc2c(c1)c(-c1ccccc1)c(C(=O)O)n2Cc1ccccc1,23,83,–,–
O=C(Nc1ccc2c(c1)c(-c1ccccc1)c(C(=O)O)n2Cc1ccccc1)Nc1ccc(F)cc1F,27,61,–,–
Cc1cccc(Nc2ccc3c(c2)c(-c2ccccc2)c(C(=O)O)n3Cc2ccccc2)c1,24,69,–,–
CC(C)(C)c1ccc(Nc2ccc3c(c2)c(-c2ccccc2)c(C(=O)O)n3Cc2ccccc2)cc1,45,73,–,–
O=C(O)c1cc2cc(NS(=O)(=O)c3ccc(Cl)c(Cl)c3)ccc2n1Cc1ccccc1,–,–,62,–
O=C(O)c1c(-c2ccccc2)c2cc(-n3cccc3)ccc2n1Cc1ccccc1,12,69,–,–
O=C(O)c1c(-c2ccccc2)c2cc(Nc3ccc(-c4ccccc4)cc3)ccc2n1Cc1ccccc1,36,71,–,–
